Measurements taken from paper PMC9729583 (Antiviral Research, 2022).
Read-outs that look alike come from different tables or passages of the source.

Legend:
mNG-SARS-CoV-2 [1] = experiment: microbe, parasite or virus in culture; format: cell-based; conditions: for % Inhibition: 50 µM; for inhibition at 50 µM: Severe acute respiratory syndrome coronavirus 2, Calu-3
mNG-SARS-CoV-2 [2] = experiment: microbe, parasite or virus in culture; format: cell-based
Calu-3 cells = experiment: PrestoBlue cytotoxicity assay; format: cell-based, human; conditions: Calu-3, 48 h incubation
Procedure, shortened: (§1)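 Calu-3 cells were grown per ATCC recommendations and seeded in 96-well plates. After 24 h, medium was replaced with serially diluted test compound for 48 h. Cells were then incubated 2 h with 5% PrestoBlue and fluorescence read at ex 555/em 585 nm. Viability was expressed as % of vehicle-treated cells. At least three independent experiments were run.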

SARS-CoV-2 Omicron BA.1 = experiment: dose-response against SARS-CoV-2 Omicron BA.1 in Calu-3 cells; format: cell-based
wild-type SARS-CoV-2 [3] = conditions: cited from earlier work
mNG-SARS-CoV-2 [4] = experiment: microbe, parasite or virus in culture; format: cell-based; remark: listed apart in the source
wild-type SARS-CoV-2 [5] = conditions: Huh-7.5 cells ref Dittmar et al., 2021; cited from earlier work
[6] = PrestoBlue cytotoxicity assay; format: cell-based, human; conditions: human, Calu-3 cells
Procedure, shortened: as §1

3CLpro = 3CLpro (Severe acute respiratory syndrome coronavirus 2, UniProt P0DTD1); experiment: 3CLpro enzymatic assay; format: biochemical, SARS-CoV-2; conditions: data not shown
[7] = Severe acute respiratory syndrome coronavirus 2, Calu-3, read-out: BA.1 (EC50) Nuc, Calu-3, nucleocapsid staining
[8] = Severe acute respiratory syndrome coronavirus 2, Calu-3, read-out: BA.1 (EC50) dsRNA, Calu-3, dsRNA staining
[9] = Severe acute respiratory syndrome coronavirus 2, Calu-3

Compound	% Inhibition (mNG-SARS-CoV-2 [1]) [%]	EC50 (mNG-SARS-CoV-2 [2]) [µM]	CC50 (Calu-3 cells) [µM]	also measured
2-butylchrysin	95	18	> 100	–
CC(C)=CCc1cc([C@@H]2CC(=O)c3c(O)cc(O)c(CC=C(C)C)c3O2)cc(CC=C(C)C)c1O [5-hydroxysophoranone]	100	20.2	> 100	–
COc1cc([C@H]2OC[C@]3(O)[C@@H](c4ccc(O)c(OC)c4)OC[C@H]23)ccc1O [8-hydroxypinoresinol]	82	24.4	> 100	–
N[C@H](CNc1nc(-c2ccncc2)nc2sc3c(c12)CCCC3)Cc1ccccc1 [CRT0066854]	–	–	–	EC50 (SARS-CoV-2 Omicron BA.1; read-out: BA.1 (EC50) Nuc, Calu-3, nucleocapsid staining): 0.3 µM; EC50 (SARS-CoV-2 Omicron BA.1; read-out: BA.1 (EC50) dsRNA, Calu-3, dsRNA staining): 0.1 µM
CC(C)C[C@H](NC(=O)OCc1ccccc1)C(=O)N[C@@H](CC1CCNC1=O)C(O)S(=O)(=O)O (stereo partly drawn) [GC376]	–	0.475	–	EC50 (wild-type SARS-CoV-2 [3]; Vero E6 cells ref Dampalla et al., 2021): 0.23 µM; EC50 (wild-type SARS-CoV-2 [3]; Vero E6 cells ref Fu et al., 2020): 0.7 µM
Cn1c2ccccc2c2c3c(c4c5ccccc5n(CCC#N)c4c21)CNC3=O [Gö6976]	–	–	–	effect on SARS-CoV-2 BA.1 infection (SARS-CoV-2 Omicron BA.1): dramatic increase in susceptibility of cells to SARS-CoV-2 BA.1
COc1ccc2c(c1)c(C1=C(c3c[nH]c4ccccc34)C(=O)NC1=O)cn2CCCN(C)C [Gö6983]	–	–	–	effect on SARS-CoV-2 BA.1 infection (SARS-CoV-2 Omicron BA.1): dramatic increase in susceptibility of cells to SARS-CoV-2 BA.1
C/C=C(/C)C(=O)O[C@H]1C(C)=C[C@]23C(=O)[C@@H](C=C(CO)[C@@H](O)[C@]12O)[C@H]1[C@@H](C[C@H]3C)C1(C)C [PEP 005]	–	–	–	EC50 (SARS-CoV-2 Omicron BA.1; [7]): 0.7 µM; EC50 (SARS-CoV-2 Omicron BA.1; [8]): 1.5 µM
CCC(CC)COC(=O)[C@H](C)N[P@](=O)(OC[C@H]1O[C@@](C#N)(c2ccc3c(N)ncnn23)[C@H](O)[C@@H]1O)Oc1ccccc1 [RDV, remdesivir]	–	–	–	EC50 (mNG-SARS-CoV-2 [4]; Severe acute respiratory syndrome coronavirus 2, Huh-7.5.1, read-out: EC50 (mNG)): 0.0036 µM; EC50 (mNG-SARS-CoV-2 [4]; Severe acute respiratory syndrome coronavirus 2, Huh-7.5.1, read-out: EC50 (nucleocapsid staining)): 0.0076 µM; EC50 (wild-type SARS-CoV-2 [5]): 0.002 µM
CC1(C)C=Cc2c(cc3occ(-c4ccc(O)cc4)c(=O)c3c2O)O1 [alpinumisoflavone]	–	–	–	inhibition at 50 µM (mNG-SARS-CoV-2 [1]): 100%; CC50 at 48 h [6]: > 100 µM
C[C@@H]1CC[C@@]2(OC1)O[C@H]1C[C@H]3[C@@H]4CC[C@@H]5CC(=O)CC[C@]5(C)[C@H]4CC(=O)[C@]3(C)[C@@]1(O)[C@@H]2C [asparacemosone B]	83	4.04	> 100	–
CCC/C=C/C=C/C(=O)O[C@H]1/C(=C/C(=O)OC)C[C@H]2C[C@H]([C@@H](C)O)OC(=O)C[C@H](O)C[C@@H]3C[C@H](OC(C)=O)C(C)(C)[C@](O)(C[C@@H]4C/C(=C/C(=O)OC)C[C@H](/C=C/C(C)(C)[C@]1(O)O2)O4)O3 [bryostatin, bryostatin-1]	–	–	–	EC50 (SARS-CoV-2 Omicron BA.1; [7]): 0.222 µM; EC50 (SARS-CoV-2 Omicron BA.1; [8]): 0.523 µM
CC(=O)O[C@H]1CC[C@]2(C)[C@H]3CC[C@]4(C)Oc5cc(C)oc(=O)c5C[C@H]4[C@]3(C)CC[C@H]2C1(C)C [chevalone B]	95	4.47	> 100	–
CC(=O)O[C@H]1CC[C@]2(C)[C@H]3CC[C@]4(C)Oc5oc(C)cc(=O)c5C[C@H]4[C@]3(C)CC[C@H]2C1(C)C [chevalone C]	100	4.14	93	–
O=c1cc(-c2ccccc2)oc2cc(O)cc(O)c12 [chrysin]	–	–	–	inhibition at 50 µM (mNG-SARS-CoV-2 [1]): 99%; EC50 (mNG-SARS-CoV-2 [2]; [9]): 18.8 µM; CC50 at 48 h [6]: > 100 µM
CC(C)=CCC[C@](C)(O)[C@H]1CC[C@]2(C)[C@@H]1CC[C@@H]1[C@@]3(C)CCC(=O)C(C)(C)[C@@H]3CC[C@]12C [dipterocarpol]	–	3.05	–	inhibition at 50 µM (mNG-SARS-CoV-2 [1]): 99%; CC50 at 48 h [6]: > 100 µM

Compound	% Inhibition (mNG-SARS-CoV-2 [1]) [%]	EC50 (mNG-SARS-CoV-2 [2]) [µM]	CC50 (Calu-3 cells) [µM]	also measured
CC(C)=CCc1cc(-c2coc3c(CC=C(C)C)c(O)ccc3c2=O)ccc1O [erysubin F]	–	–	–	inhibition at 50 µM (mNG-SARS-CoV-2 [1]): 100%; EC50 (mNG-SARS-CoV-2 [2]; [9]): 45.6 µM; CC50 at 48 h [6]: > 100 µM
C=CC(C)(C)c1[nH]c2ccccc2c1-c1c(O)c(OC)c2c(c1OC)O[C@H]1Nc3ccccc3[C@@]21O [giluterrin]	–	5.44	72	–
CC1(O)O[C@@H](n2c3ccccc3c3c4c(c5c6ccccc6[nH]c5c32)CNC4=O)C[C@@H](N)[C@H]1O (stereo partly drawn) [holyrine B]	–	–	–	activity against 3CLpro (3CLpro): neither holyrine A nor B presented activity against 3CLpro
C=C1C[C@@]23CC[C@H]4[C@@](C)(CCC[C@@]4(C)C(=O)O)[C@@H]2CC[C@@H]1C3 [kaur-16-en-18-oic acid]	100	15.1	> 100	–
CC(C)=CCC/C(C)=C/Cc1c(O)cc2oc3c(O)cccc3c(=O)c2c1O [mangostinone]	–	27.9	–	inhibition at 50 µM (mNG-SARS-CoV-2 [1]): 92%; CC50 at 48 h [6]: > 100 µM
Cc1cc(O)c(C=O)c2c1C(=O)Oc1c(cc3c(c1C)C(=O)CC(C)(C)O3)O2 [mollicellin B]	–	6.79	–	inhibition at 50 µM (mNG-SARS-CoV-2 [1]): 100%; CC50 at 48 h [6]: > 100 µM
COc1c2ccoc2c(OCC=C(C)C)c2oc(=O)ccc12 [phellopterin]	–	6.35	–	inhibition at 50 µM (mNG-SARS-CoV-2 [1]): 96%; CC50 at 48 h [6]: 93 µM
CC(=O)O[C@@]12C[C@@H](C)[C@@]3(O)[C@@H](C=C(CO)C[C@]4(O)C(=O)C(C)=C[C@@H]34)[C@@H]1C2(C)C [prostratin]	–	–	–	EC50 (SARS-CoV-2 Omicron BA.1; [7]): 11.6 µM; EC50 (SARS-CoV-2 Omicron BA.1; [8]): 5 µM
C=C1C[C@H]2[C@@](C)(C(=O)C(O)=C3C(C)(C)C(=O)CC[C@@]32C)[C@@H]2C(=O)O[C@@](C)(C(=O)OC)C(=O)[C@@]12C [terretonin A]	–	7.31	–	inhibition at 50 µM (mNG-SARS-CoV-2 [1]): 82%; CC50 at 48 h [6]: > 100 µM
COc1cc(-c2cc3c(c(=O)o2)C[C@]2(O)[C@@]4(C)C(=O)C=CC(C)(C)[C@]4(O)CC[C@@]2(C)O3)cc(OC)c1OC [territrem B]	–	6.64	–	inhibition at 50 µM (mNG-SARS-CoV-2 [1]): 100%; CC50 at 48 h [6]: > 100 µM
acetyl hyrtiosal	97	1.97	> 100	–
artahongkongene B	81	22	> 100	–
asparacemosone A	95	20.7	> 100	–
crotonolide F	97	8.21	> 100	–
knecorticosanone G	100	3.5	> 100	–
piperbonin A	100	3.61	> 100	–
